PMC3259211 (Journal of Controlled Release, 2011)
pIC50: −log10 of the molar value.

Legend:
white blood cells (WBCs) = experiment: Mobilization of white blood cells to peripheral blood; type: in vivo, mice; settings: 50 µg per mouse s.c., 2 h; in words
In short: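 Normal mice received 50 µg test peptide s.c. in 200 µL; untreated mice were controls. Heart blood was taken under anaesthesia at 30 min, 1 h and 2 h. 100 µL blood was RBC-lysed, blocked 10 min on ice with 2% rat and 2% mouse serum, and stained for CD45.2, CD3, B220, CD11b, Gr-1 and F4/80. Cells were counted by flow cytometry with counting beads, WBCs gated as CD45.2⁺. Groups had ≥3 mice; two experiments.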

progenitor cells = experiment: Mouse progenitor colony assay; type: in vivo, mice; settings: 50 µg, post injection; in words
In short: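 Mice were injected s.c. with 50 µg peptide; untreated mice were controls. 150 µL blood per mouse was plated in 3 mL MethoCult GF. Colonies were counted by inverted microscope 14 days after plating. Each group had ≥3 mice, assayed in duplicate per mouse.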

CXCR4 = CXCR4 (Homo sapiens, UniProt P61073); settings: read-out: IC50 (binding to CXCR4); reported for T140; ref [26]; cited from earlier work
stem cells = settings: mice; ref [12]; cited from earlier work
[1] = system: Jurkat cells (CXCL12-induced migration); settings: Jurkat T-cells; ref [30]; cited from earlier work

Sequence of CXCR4 (P61073 whole entry): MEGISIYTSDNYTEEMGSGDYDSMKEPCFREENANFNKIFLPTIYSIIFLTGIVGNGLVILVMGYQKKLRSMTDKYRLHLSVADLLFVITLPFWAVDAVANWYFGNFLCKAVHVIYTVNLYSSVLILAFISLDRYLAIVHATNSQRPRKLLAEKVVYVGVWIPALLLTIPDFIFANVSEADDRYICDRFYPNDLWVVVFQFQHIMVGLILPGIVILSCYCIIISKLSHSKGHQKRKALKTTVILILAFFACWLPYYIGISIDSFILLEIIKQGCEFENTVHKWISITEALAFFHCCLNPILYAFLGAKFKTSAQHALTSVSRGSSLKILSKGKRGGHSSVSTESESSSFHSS

Substance	time course of WBC numbers in the blood (white blood cells (WBCs))	time course of progenitors in the blood (progenitor cells)	pIC50 (CXCR4)	in vivo mobilization of stem cells from the bone marrow (stem cells)	lowest concentration that induces maximal migration [1] [ng/mL]
4-F-benzoyl-TN14003 [T140]	remained relatively stable after 2 h	increased steadily and remained substantially elevated between 2 and 4 h post injection	8.60	induces in vivo mobilization of stem cells from the bone marrow, which is additive in effect with G-CSF treatment	–
CXCL12: natural human ligand of CXCR4, chemokine CXCL12/SDF-1	–	–	–	–	100
